# Measles CPE – protection of cells from measles virus. Measles virus-infected cells, CPE protection, absorbance. protection (pct of control), % at 4 µM. hit rate 1.5% among 140,000; in the data active = protection mostly above about 24%, no sharp cut-off; inactive = mostly below about 26%
# RAM network inh – yeast RAM network inhibition. AID 868. S. cerevisiae dse1pr::URA3 reporter, 5-FOA growth OD615, 2 d; analog-sensitive cbk1-as2 kinase mutant strain. hit rate 1.8% among 190,000. inhibition, % at 50 µM;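 active = inhibition above a set limit, 3 SD over mean compound inhibition, cut at about 8.4% in these data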;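 also: 0% = DMSO-only wells with no growth and 100% = 10 µM 1-NA-PP1 full growth; inhibition rescues growth on 5-FOA so higher OD means more RAM inhibition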
# Yeast lifespan up – extends the lifespan of yeast. hit rate 0.68% among 130,000. AID 775. S. cerevisiae growth with nicotinamide, OD615; deaD strain in restrictive glucose medium. inhibition of the nicotinamide effect, % at 10 µM;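 active = inhibition above a set limit, placed 3 SD over the median of all compounds, cut at about 26% in these data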;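 also: 0% = nicotinamide-treated wells and 100% = cells grown without nicotinamide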
#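 assay system = DeaD-strain S. cerevisiae | measured by = absorbance at 615 nm | probe or stimulus = nicotinamide 1.5 mM | buffer or medium = CSMM-D glucose medium, restrictive | times = 48 h at 30 °C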
# BB579 growth dn – yeast BB579 growth reduction in restrictive medium; S. cerevisiae BB579 growth, OD615, 48 h; inhibition, % at 10 µM; hit rate 0.51% among 140,000; AID 804;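 active = inhibition above a set limit, 3 SD over the mean compound inhibition, cut at about 44% in these data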
#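 Assay system: S. cerevisiae DeaD strain BB579 yeast. Medium: CSMM-D restrictive synthetic medium containing dextrose (glucose). Times: 4 h cell preincubation, 48 h compound exposure, 30 °C humidified. Signal: OD615 turbidity measurement. Benchmarks: positive control amphotericin B 10 µg/mL.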
# * hit, by the source's call; . = no result shown. Most compounds without a hit are left out; they make up all but 3.6% or so of the library.
SMILES,Measles CPE,RAM network inh,Yeast lifespan up,BB579 growth dn
N#C/C(=C\c1ccc(O)c([N+](=O)[O-])c1)C(=O)NCc1ccccc1,.,3,.,.
Cc1cc(C)n2nc(SCC(=O)c3c(N)n(CC(C)C)c(=O)n(C)c3=O)nc2n1,.,7,.,.
O=C1ON=C(c2cccc([N+](=O)[O-])c2)/C1=C/c1ccc(O)cc1,.,-1,.,.
Cc1ccc(-c2cc(-c3ccccc3)nc(Cl)n2)cc1,22,9.4*,-23,-11
COc1ccccc1OCCNc1cc(N2CCCCC2)ccc1[N+](=O)[O-],8,11*,-4,-12
Nc1ccc(-c2cnc(-c3ccc(N)cc3)nc2)cc1,69*,2,-26,-50
CCC(OC(C)=O)c1cc2c(cc1[N+](=O)[O-])OCCO2 (configuration not stated),.,-1,.,.
COc1cccc(N=C(N)N)c1,.,3,.,.
Cc1cc(C)nc(-n2cc(C(=O)c3cc(F)ccc3O)cn2)n1,9,-2,30*,-28
CC(=O)c1c(C)[nH]c(C(=O)N(C)C(c2ccccc2)c2ccccc2)c1C,.,4,.,.
N#CC1=C(N)NC(SCC(=O)c2ccccc2)=C(C#N)C12CCCC2,5,11*,2,-29
O=C1C(c2ccncc2)=C(O)c2ccccc21,12,0,-10,-22
Cc1nn(-c2ccc(F)cc2)c2sc(C(=O)O)cc12,28,1,-9,43*
O=C(CCSc1nnc(-c2ccncc2)o1)Nc1ccccc1Cl,30*,0,-13,-29
CC(C)n1c(=O)c2c(O)cc(=O)oc2c2ccccc21,12,2,63*,-8
COCC(=O)Nc1cc(Cl)ccc1C,.,1,.,.
CC1Nc2nc(NC(=O)C(C)(C)C)[nH]c(=O)c2N(C)C1C (configuration not stated),73*,1,5,2
COc1cccc(N(C(=O)Cn2nnc(-c3ccc(C)cc3)n2)C(C(=O)NC(C)(C)C)c2c[nH]c3ccccc23)c1 (configuration not stated),5,5,45*,-96
COC(=O)CSc1nnc(Cc2cc(=O)[nH]c(=O)[nH]2)n1-c1cccc(OC)c1,23,-1,-20,-23
CCn1ncc(C2=NOC(C(=O)NCc3ccccc3)C2)c1C (configuration not stated),8,3,-6,-13
CC(O)CN=c1cc(-c2ccccc2)oc2ccc(Cl)cc12 (configuration not stated),1,2,-27,-6
O=C(NN1C(=O)c2ccccc2C1=O)c1ccncc1,.,1,.,.
NC(=S)N/N=C/c1coc2c(ccc3ccccc32)c1=O,22,1,12,-29
CCNC(=O)c1ccccc1-c1nc(-c2ccccc2Cl)no1,35*,1,-19,10
O=C1NC(c2ccccc2)=C(c2ccccc2)C1=O,45*,1,-1,16
SMILES,Measles CPE,RAM network inh,Yeast lifespan up,BB579 growth dn
Cc1ccc(COC(=O)c2nn(-c3ccccc3)nc2N)cc1,.,6,.,.
COc1ccc(-c2cn(-c3ccccc3)c3[n+]2CCS3)cc1,9,0,4,8
Cn1nc(C(=O)Nc2nc3ccccc3[nH]2)c2ccccc2c1=O,6,1,-4,-13
NS(=O)(=O)c1ccc(Nc2nc3ccccc3nc2NS(=O)(=O)c2cccc([N+](=O)[O-])c2)cc1,.,8.6*,.,.
CCn1c(SCC(=O)N/N=C/c2c[nH]c3ccccc23)nnc1-c1ccc(C(C)(C)C)cc1,10,2,5,-7
CC1=C(/C=C/C(=O)O)C(C)(C)CCC1,2,-1,28*,-2
CCOc1ncccc1C(=O)OCC(=O)c1ccc(F)cc1,.,-1,.,.
CCC(=O)Nc1ccccc1Sc1ncnc2scc(-c3ccccc3)c12,13,3,62*,-33
O=C(Nc1ccccc1)NC1CCCc2ccccc21 (configuration not stated),.,1,.,.
NC(=O)Nc1ccc(F)cc1,70*,-1,-7,-53
C/C=C/c1ccc(OCCCCN2CCN(CC)CC2)c(OC)c1,.,-1,.,.
CNCc1ccccc1OCc1ccc(F)cc1,.,1,.,.
CS(=O)(=O)N1CCc2cc(-c3csc(NC(=O)C(c4ccccc4)c4ccccc4)n3)ccc21,6,6,-6,-23
Cc1ccc(-c2nnc3n2N=C(c2ccccc2)CS3)cc1,19,4,-11,-25
S=c1sc(SCCOc2ccccc2)nn1-c1ccccc1,93*,4,-1,-44
Cc1ccc(/C(O)=C2\C(=O)C(=O)N(c3cc(C)on3)C2c2cccc(Br)c2)cc1 (configuration not stated),18,5,27*,7
CCCCC1(CC(=O)OCC)C(=O)N(c2ccccc2)N(c2ccccc2)C1=O,7,5,1,-4
O=C(COC(=O)C1(c2ccc(Cl)cc2)CCCC1)Nc1ncc(C(F)(F)F)cc1Cl,15,8.9*,3,-54
CCOc1[nH]n(-c2ccccc2)c(=O)c1C=Nc1ccc(OC)cc1,.,9.0*,.,.
Cc1nn(C(=O)Cn2cc([N+](=O)[O-])cn2)c(C)c1Cl,.,1,.,.
O=C(CSc1ccc(Cl)cc1)Nc1ccccc1Oc1ccccc1,19,3,2,-14
O=C1CC(NC23CC4CC(CC(C4)C2)C3)C(=O)N1c1ccc2c(c1)OCO2 (configuration not stated),32*,3,-1,-51
COc1ccc(/C=N/N(C(C)=O)c2nc(-c3ccc(C)cc3)cs2)cc1,22,9.3*,-1,-74
O=C(CN1CCOCC1)Nc1ccccc1Cl,60*,-1,-15,-10
Cc1ccc(N=N/C(=C\O)C(=O)c2ccncc2)cc1,11,-1,22,5
SMILES,Measles CPE,RAM network inh,Yeast lifespan up,BB579 growth dn
O=C(Nc1ccc(Cl)cn1)c1ccc(COc2ccccc2Br)o1,.,11*,.,.
Cc1cc(O)c(/C=N/Nc2ccccc2Cl)c(=O)o1,2,0,-32,98*
CCCCSc1ccc2nc(-c3ccc(C#N)cc3)cn2c1,43*,1,-9,-17
O=c1cnn([C@@H]2O[C@H](CO)[C@@H](O)[C@H]2O)c(=O)[nH]1,39,0,12,44*
CCOCCCNC(=O)c1ccc(Br)cc1,8,0,-25,47*
O=C(OCCN1C(=O)c2ccccc2C1=O)c1cc(S(=O)(=O)N2CCOCC2)ccc1Cl,74*,0,1,-28
Cc1nc(SCc2ccc([N+](=O)[O-])cc2)nc2ccccc12,15,9.5*,-13,2
CCn1c(SCc2ccccc2)nnc1-c1ccc(S(=O)(=O)N2CCCCC2)cc1,10,4,2,-30
Cc1nc(SCC(=O)Nc2ccc3c(c2)OCO3)c(C#N)c2c1CCCC2,42*,5,-1,-64
C/C(=N\Nc1ccc(Cl)c(Cl)c1)c1ccc(-n2ccnc2)cc1,7,-1,-10,95*
O=C(NCC1CCCO1)C(c1ccc(N2CCOCC2)cc1)N(C(=O)Cn1nnc2ccccc21)c1ccccc1F (configuration not stated),.,0,.,.

# High-throughput results (PubChem)
